Test results reported in ChEMBL document CHEMBL5338794, “Optimization of Orally Bioavailable Antileishmanial 2,4,5-Trisubstituted Benzamides” (J Med Chem, 2023).
Values after ≈ are worked out from the molar mass of the structure shown.

Experiments:
BJ = test: Cytotoxicity against human BJ cells assessed as reduction in cell viability incubated for 72 hrs by Cell TiterGlo assay; format: functional, cell-based
Leishmania mexicana = test: Antileishmanial activity against renilla luciferase-expressing Leishmania mexicana promastigotes infected in mouse J774.A1 cells assessed as inhibition of intracellular amastigotes growth incubated for 96 hrs by Renilla luciferase assay; format: functional, organism-based; settings: J774.A1, 96 h
[1] = Kinetic aqueous solubility of the compound in PBS at pH 7.4 incubated for 18 hrs by LC-MS analysis; format: physicochemical; settings: read-out: Kinetic_solubility
[2] = Metabolic stability in CD-1 mouse liver microsomes assessed as half life at 1 uM and measured upto 60 mins in presence of NADPH regenerating system by LC-MS/MS analysis; format: ADME, Microsome; settings: 1 h
In short: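 Half-life and intrinsic clearance determined by incubation with mouse liver microsomes.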

| solubility kinetic at 18 h [1] [µM] | t1/2 [2] [min] | SMILES | EC50 (BJ) [nM] | EC50 (Leishmania mexicana) [nM] |
| --- | --- | --- | --- | --- |
| – | – | Cc1cc(Cl)c(Cl)cc1NC(=O)c1cc([N+](=O)[O-])c(F)cc1F | 1300 | 300 |
| – | – | CN1CCN(c2cc(Cl)c(C(=O)Nc3cccc(-c4nccs4)c3)cc2[N+](=O)[O-])CC1 | – | 2100 |
| – | – | N#Cc1ccc(NC(=O)c2ccc(N3CCNCC3)c([N+](=O)[O-])c2)cc1 | – | 5400 |
| – | – | Cc1ccc(-c2nc3ccccc3s2)cc1NC(=O)c1cc([N+](=O)[O-])c(N2CC3(COC3)C2)cc1Cl | – | 29000 |
| – | – | O=C(Nc1ccc(F)c(F)c1)c1cc([N+](=O)[O-])c(F)cc1Cl | – | 1300 |
| 15 (≈ 6.67 µg/mL) | 138 | O=C(Nc1cncc(-c2nc3ccccc3o2)c1)c1ccc(N2CCNCC2)c([N+](=O)[O-])c1 | 20000 | 500 |
| – | – | Cc1ccc(-c2nc3ccccc3s2)cc1NC(=O)c1cc([N+](=O)[O-])c(N2CCNCC2)cc1Cl | > 14500 | 700 |
| – | – | O=C(Nc1cnc(Cl)c(Cl)c1)c1cc([N+](=O)[O-])c(F)cc1Cl | – | 500 |
| – | – | O=C(Nc1cccc(Cl)c1)c1cc([N+](=O)[O-])c(F)cc1F | 1800 | 600 |
| – | – | O=C(Nc1cncc(-c2nc3ccccc3o2)c1)c1cc([N+](=O)[O-])c(F)cc1F | > 30000 | 500 |
| – | – | O=C(Nc1cccc(Cl)c1)c1ccc(N2CCNCC2)c([N+](=O)[O-])c1 | – | 1400 |
| 12.8 (≈ 6.3 µg/mL) | 120 | Cc1ccc(-c2nc3ccccc3o2)cc1NC(=O)c1cc([N+](=O)[O-])c(N2CCNCC2)cc1Cl | 19100 | 200 |
| – | – | Cc1ccc(-c2nc3ccccc3s2)cc1NC(=O)c1cc([N+](=O)[O-])c(N(C)CCN(C)C)cc1Cl | 6100 | 400 |
| – | – | Cc1ccc(-c2nc3ccccc3s2)cc1NC(=O)c1cnccc1F | – | 27000 |
| – | – | Cc1ccc(-c2nc3ccccc3s2)cc1NC(=O)c1cc([N+](=O)[O-])c(N2CC3(CNC3)C2)cc1Cl | 11300 | 700 |
| – | – | O=C(Nc1cnc(Cl)c(Cl)c1)c1ccc(N2CCNCC2)c([N+](=O)[O-])c1 | – | 1200 |
| – | – | Cc1ccc(-c2nc3ccccc3s2)cc1NC(=O)c1cc([N+](=O)[O-])c(N2CC3(CN(C(=O)OC(C)(C)C)C3)C2)cc1Cl | – | 63000 |
| 12.4 (≈ 5.94 µg/mL) | 130 | O=C(Nc1cncc(-c2nc3ccccc3o2)c1)c1cc([N+](=O)[O-])c(N2CCNCC2)cc1Cl | 3100 | 800 |
| – | – | O=C(Nc1ccc(Cl)cc1)c1cc([N+](=O)[O-])c(F)cc1Cl | – | 1100 |
| – | – | O=C(Nc1cccc(-c2ncco2)c1)c1cc([N+](=O)[O-])c(F)cc1Cl | – | 900 |
| – | – | Cc1ccc(-c2nc3ccccc3s2)cc1NC(=O)c1cnccc1O | – | 53000 |
| – | – | O=C(Nc1ccc(Cl)c(Cl)c1)c1ccc(F)c([N+](=O)[O-])c1 | – | 1100 |
| – | – | Cc1ccc(-c2nc3ccccc3s2)cc1NC(=O)c1ccc(F)c([N+](=O)[O-])c1 | – | 1200 |
| – | – | O=C(Nc1cccc(-c2cccnc2)c1)c1cc([N+](=O)[O-])c(F)cc1Cl | – | 2000 |
| – | – | Cc1ccc(-c2nc3ccccc3s2)cc1NC(=O)c1cc([N+](=O)[O-])c(Cl)cc1F | – | 2000 |
| – | – | CC(=O)Nc1cccc(NC(=O)c2cc([N+](=O)[O-])c(F)cc2Cl)c1 | – | 2900 |
| – | – | O=C(Nc1ccc(-c2ccccc2)cc1)c1cc([N+](=O)[O-])c(F)cc1Cl | – | 1300 |

| solubility kinetic at 18 h [1] [µM] | t1/2 [2] [min] | SMILES | EC50 (BJ) [nM] | EC50 (Leishmania mexicana) [nM] |
| --- | --- | --- | --- | --- |
| – | – | Cc1ccc(-c2nc3ccccc3s2)cc1NC(=O)c1cc([N+](=O)[O-])c(NCCN(C)C)cc1Cl | 17200 | 800 |
| – | – | COc1ccncc1C(=O)Nc1cc(-c2nc3ccccc3s2)ccc1C | – | 31000 |
| – | – | Cc1ccc(-c2nc3ccccc3s2)cc1NC(=O)c1ccc(F)nc1 | – | 6400 |
| – | – | O=C(Nc1cccc(-c2nccs2)c1)c1cc([N+](=O)[O-])c(F)cc1F | 1500 | 400 |
| – | – | O=C(Nc1ccc(Cl)c(Cl)c1)c1cc([N+](=O)[O-])c(F)cc1Cl | 4200 | 900 |
| – | – | O=C(Nc1cccnc1)c1cc([N+](=O)[O-])c(F)cc1Cl | – | 4600 |
| – | – | Cc1ccc(C)c(NC(=O)c2cc([N+](=O)[O-])c(F)cc2Cl)c1 | – | 2400 |
| – | – | Cc1ccc(Br)cc1NC(=O)c1cc([N+](=O)[O-])c(F)cc1Cl | – | 1400 |
| – | – | Cc1cc(Cl)c(Cl)cc1NC(=O)c1cc([N+](=O)[O-])c(F)cc1Cl | 4200 | 800 |
| – | – | Cc1ccc(-c2nc3ccccc3s2)cc1NC(=O)c1ccc(Cl)nc1 | – | 8200 |
| – | – | Cc1ccc(-c2nc3ccccc3s2)cc1NC(=O)c1cnc(Cl)cc1Cl | – | 9800 |
| – | – | O=C(Nc1cncc(-c2nc3ccccc3o2)c1)c1cc([N+](=O)[O-])c(F)cc1Cl | 2900 | 1000 |
| – | – | Cc1ccc(-c2nc3ccccc3s2)cc1NC(=O)c1ccc(Cl)c([N+](=O)[O-])c1 | – | 20000 |
| – | – | O=C(Nc1cncc(-c2nc3ccccc3s2)c1)c1cc([N+](=O)[O-])c(F)cc1Cl | 4900 | 900 |
| – | – | O=C(Nc1cnc(Cl)c(Cl)c1)c1cc([N+](=O)[O-])c(F)cc1F | 1600 | 200 |
| – | – | Cc1ccc(-c2nc3ccccc3o2)cc1NC(=O)c1cc([N+](=O)[O-])c(N2CCN(C)CC2)cc1Cl | 4600 | 800 |
| 5.3 (≈ 2.35 µg/mL) | 56 | Cc1cc(Cl)c(Cl)cc1NC(=O)c1cc([N+](=O)[O-])c(N2CCNCC2)cc1Cl | 14200 | 100 |
| – | – | Cc1ccc(-c2nc3ccccc3s2)cc1NC(=O)c1cc([N+](=O)[O-])c(Cl)cc1Cl | – | 4300 |
| – | – | O=C(Nc1cccc(-c2nccs2)c1)c1ccc(N2CCNCC2)c([N+](=O)[O-])c1 | – | 1400 |
| – | – | Cc1ccc(C(F)(F)F)cc1NC(=O)c1cc([N+](=O)[O-])c(F)cc1Cl | – | 1700 |
| – | – | Cc1ccc(-c2nc3ccccc3s2)cc1NC(=O)c1cc([N+](=O)[O-])c(F)cc1Cl | – | 1200 |
| – | – | O=C(Nc1ccc(Cl)c(Cl)c1)c1cc([N+](=O)[O-])c(F)cc1F | 2400 | 200 |
| – | – | O=C(Nc1ccc(F)cc1)c1cc([N+](=O)[O-])c(F)cc1Cl | – | 1200 |
| – | – | O=C(Nc1cccc(Cl)c1)c1ccc(F)c([N+](=O)[O-])c1 | – | 4000 |
| – | – | O=C(Nc1ccc(F)c(Cl)c1)c1cc([N+](=O)[O-])c(F)cc1Cl | – | 1000 |
| 31 (≈ 12.7 µg/mL) | 67 | Cc1cc(Cl)c(Cl)cc1NC(=O)c1ccc(N2CCNCC2)c([N+](=O)[O-])c1 | 24900 | 800 |
| – | – | COc1cc(Cl)ncc1C(=O)Nc1cc(-c2nc3ccccc3s2)ccc1C | – | 42000 |

| solubility kinetic at 18 h [1] [µM] | t1/2 [2] [min] | SMILES | EC50 (BJ) [nM] | EC50 (Leishmania mexicana) [nM] |
| --- | --- | --- | --- | --- |
| – | – | N#Cc1ccc(NC(=O)c2cc([N+](=O)[O-])c(F)cc2Cl)cc1 | – | 1000 |
| 9.4 (≈ 3.25 µg/mL) | 0.6 | O=C(Nc1cccc(-c2ncco2)c1)c1cc([N+](=O)[O-])c(F)cc1F | 1500 | 700 |
| 22 (≈ 9.36 µg/mL) | 27 | Cc1ccc(-c2nc3ccccc3s2)cc1NC(=O)c1cc([N+](=O)[O-])c(F)cc1F | > 25000 | 600 |
| – | – | Cc1ccc(-c2nc3ccccc3s2)cc1NC(=O)c1cc([N+](=O)[O-])ccc1F | – | 64000 |
| – | – | O=C(Nc1cccc(-c2nc3ccccc3o2)c1)c1cc([N+](=O)[O-])c(F)cc1F | 4500 | 800 |
| – | – | Cc1ccc(-c2nc3ccccc3s2)cc1NC(=O)c1cc([N+](=O)[O-])c(NCCN)cc1Cl | 6300 | 300 |
| – | – | Cc1ccc(-c2nc3ccccc3s2)cc1NC(=O)c1ccc(N2CCNCC2)c([N+](=O)[O-])c1 | 8600 | 300 |
| – | – | Cc1ccc(-c2nc3ccccc3s2)cc1NC(=O)c1cc([N+](=O)[O-])c(NCCNC(=O)OC(C)(C)C)cc1Cl | > 25000 | 700 |
| – | – | O=C(Nc1cccc(-c2ccccn2)c1)c1cc([N+](=O)[O-])c(F)cc1Cl | – | 1100 |
| – | – | Cc1ccc(-c2nc3ccccc3s2)cc1NC(=O)c1ccc(Br)cc1Cl | – | 57000 |
| – | – | Cc1ccc(-c2nc3ccccc3s2)cc1NC(=O)c1cnccc1C#N | – | 51000 |
| – | – | O=C(Nc1ccc(Cl)c(Cl)c1)c1ccc(N2CCNCC2)nc1 | – | 1400 |
| – | – | Cc1cc(Cl)c(Cl)cc1NC(=O)c1ccc(F)c([N+](=O)[O-])c1 | – | 2400 |
| < 0.3 | 13 | Cc1ccc(-c2nc3ccccc3s2)cc1NC(=O)c1cc([N+](=O)[O-])c(N2CCN(C)CC2)cc1Cl | > 25000 | 800 |
| – | – | CN1CCN(c2cc(Cl)c(C(=O)Nc3cncc(-c4nc5ccccc5s4)c3)cc2[N+](=O)[O-])CC1 | > 30000 | 900 |
| – | – | Cc1ccc(NC(=O)c2cc([N+](=O)[O-])c(F)cc2Cl)cc1 | – | 1200 |
| – | – | O=C(Nc1cccc(-c2ncco2)c1)c1ccc(N2CCNCC2)c([N+](=O)[O-])c1 | – | 3100 |
| – | – | Cc1ccc(-c2nc3ccccc3s2)cc1NC(=O)c1cnccc1Cl | – | 8800 |
| – | – | O=C(Nc1cccc(-c2nccs2)c1)c1cc([N+](=O)[O-])c(N2CCNCC2)cc1Cl | – | 1500 |
| – | – | Cc1ccc(-c2nc3ccccc3s2)cc1NC(=O)c1ccc(Br)cc1F | – | 45000 |
| – | – | Cc1ccc(-c2nc3ccccc3s2)cc1NC(=O)c1cc([N+](=O)[O-])ccc1C(F)(F)F | – | 56000 |
| – | – | O=C(Nc1cccc(-c2nccs2)c1)c1cc([N+](=O)[O-])c(F)cc1Cl | – | 1300 |
| – | – | Cc1ccc(-c2nc3ccccc3o2)cc1NC(=O)c1cc([N+](=O)[O-])c(F)cc1Cl | 16000 | 400 |
| – | – | Cc1ccc(-c2nc3ccccc3s2)cc1NC(=O)c1cc([N+](=O)[O-])c(NC2CCN(C)CC2)cc1Cl | 9200 | 800 |
| – | – | Cc1ccc(-c2nc3ccccc3s2)cc1NC(=O)c1ccc(F)c(C(F)(F)F)c1 | – | 21000 |
| – | – | O=C(Nc1cccc(-c2nc3ccccc3o2)c1)c1cc([N+](=O)[O-])c(F)cc1Cl | > 30000 | 900 |

| SMILES | solubility kinetic at 18 h [1] [µM] | t1/2 [2] [min] | EC50 (BJ) [nM] | EC50 (Leishmania mexicana) [nM] |
| --- | --- | --- | --- | --- |
| Cc1cc(Cl)c(Cl)cc1NC(=O)c1ccc(N2CCNCC2)c(C#N)c1 | 3.6 (≈ 1.4 µg/mL) | 48 | 13500 | 900 |
